Our source for the folding enthalpy and Tm values is the array DNA melting data of Ke et al. (doi:10.1101/2024.01.08.574731).

Data set [1] is described as follows: folding enthalpy; higher = less favourable; fluorescence melt of hairpins on a sequencing array, two-state fit. Particulars: sodium 0.088 M. Put shortly: (§1)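 Two-state fits, bootstrapped, provided melting temperature and folding enthalpy from Cy3 fluorescence normalised to pre-quench Cy3 and to control constructs. Library hairpins with annealed Cy3 and quencher oligos were imaged on a sequenced MiSeq flow cell in 50 mM Na-HEPES pH 8.0, 25 mM NaCl, at 2.5 °C intervals up to 60 °C. Four replicates were combined with inverse-variance weighting. A 9.35 °C upward shift was applied to fitted temperatures to match UV melts.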

The nature of data set [2]: melting temperature; fluorescence melt of hairpins on a sequencing array, two-state fit, raised by 9.35 °C to match UV melts. Particulars: sodium 0.088 M. Put shortly:
as §1

With GTATTCGGAAACAAATAC (((((.(....).))))), the folding enthalpy in data set [1] is -10.3 kcal/mol. In addition, the Tm in data set [2] worked out at 22.5 °C.

Consider GTATTGACGAAAGTCTAC (((..(((....)))))), for which the folding enthalpy in data set [1] was -8.47 kcal/mol. In addition, the Tm in data set [2] turned out to be 25.1 °C.

On to GTATTGCGAAAGCATTAC (((.(((....))).))), for which the folding enthalpy in data set [1] was -23.7 kcal/mol. Further, the Tm in data set [2] is 44.9 °C.

Regarding GTATTGGGAAACTAATAC (((((.(....).))))), the folding enthalpy in data set [1] is -22.2 kcal/mol. In data set [2], the Tm is 34.8 °C.

As to GTATTTCCGAAAGGATAC (((..(((....)))))), the folding enthalpy in data set [1] is -11.8 kcal/mol. For the same sequence, in data set [2], the Tm was 26 °C.

Turning to GTATTTCGAAAGAAGTAC (((.(((....))).))), the folding enthalpy in data set [1] was -34.3 kcal/mol. For the same sequence, the Tm in data set [2] came to 40.4 °C.

For the sequence GTCAAACGAAAGTTGGAC (((.(((....))).))), the folding enthalpy in data set [1] was -24.8 kcal/mol. Also, in data set [2], the Tm was found to be 49.9 °C.

With GTCAACACGAAAGTGGAC (((..(((....)))))), the folding enthalpy in data set [1] was -19.3 kcal/mol. For the same sequence, the Tm in data set [2] worked out at 38.6 °C.

With GTCAACCGAAAGGTCGAC (((.(((....))).))), the folding enthalpy in data set [1] is -35.1 kcal/mol. In addition, the Tm in data set [2] was determined as 50.9 °C.

On to GTCAACGAAAGTTATGAC ((((((....)))..))), for which the folding enthalpy in data set [1] was -20.5 kcal/mol. In data set [2], the Tm came to 33.1 °C.

For GTCAACGAAAGTTCAGAC ((((((....)))..))), in data set [1], the folding enthalpy was -11.4 kcal/mol. Besides, the Tm in data set [2] came out at 28.3 °C.

As for GTCAACGAAAGTTGAC ((((((....)))))), the folding enthalpy in data set [1] was -37.4 kcal/mol. The Tm in data set [2] was 68.9 °C.

For the sequence GTCAACGAAAGTTTGGAC ((((((....)))..))), the folding enthalpy in data set [1] was -13.8 kcal/mol. Also, in data set [2], the Tm was determined as 27.8 °C.

For GTCAACGGAAACGTTGAC (((((((....))))))), in data set [1], the folding enthalpy was -45.2 kcal/mol. For the same sequence, the Tm in data set [2] is 69 °C.

GTCAATACGAAAGTAGAC (((..(((....)))))): the folding enthalpy in data set [1] is -12 kcal/mol. The Tm in data set [2] was 27.3 °C.

As to GTCAATGGAAACATTGAC (((((((....))))))), the folding enthalpy in data set [1] was -39.8 kcal/mol. The Tm in data set [2] was 58.9 °C.

GTCACAACGAAAGTTGAC (((..(((....)))))): the folding enthalpy in data set [1] is -11.7 kcal/mol. The Tm in data set [2] came to 33.2 °C.

For the sequence GTCACACGAAAGTGAGAC (((.(((....))).))), the folding enthalpy in data set [1] is -31.9 kcal/mol. In addition, the Tm in data set [2] came to 55.1 °C.

With GTCACAGGAAACTGTGAC (((((((....))))))), the folding enthalpy in data set [1] is -42.3 kcal/mol. Further, the Tm in data set [2] stood at 66.8 °C.

With GTCACCCCGAAAGGGGAC (((..(((....)))))), in data set [1], the folding enthalpy was -10.1 kcal/mol. Besides, the Tm in data set [2] amounted to 41.4 °C.

GTCACCCGAAAGGGGAC (((.(((....)))))): the folding enthalpy in data set [1] is -20.1 kcal/mol. In addition, the Tm in data set [2] was determined as 55 °C.

For the sequence GTCACCGAAAGGTAAGAC ((((((....)))..))), the folding enthalpy in data set [1] is -19.6 kcal/mol. Also, in data set [2], the Tm was 39 °C.

For GTCACCGAAAGGTCGAC ((((((....))).))), in data set [1], the folding enthalpy is -20.1 kcal/mol. In addition, the Tm in data set [2] stood at 48.1 °C.

With GTCACCGAAAGGTCGGAC ((((((....)))..))), the folding enthalpy in data set [1] was -16 kcal/mol. For the same sequence, in data set [2], the Tm worked out at 34.3 °C.

With GTCACCGGAAACGGTAAC ((.((((....)))).)), the folding enthalpy in data set [1] is -16.6 kcal/mol. In data set [2], the Tm came out at 38.4 °C.

As to GTCACCTCGAAAGAGGAC (((..(((....)))))), in data set [1], the folding enthalpy was -9.82 kcal/mol. Moreover, in data set [2], the Tm was found to be 26.9 °C.

With GTCACGGCGAAAGCCGAC (((..(((....)))))), in data set [1], the folding enthalpy is -6.5 kcal/mol. Besides, the Tm in data set [2] was found to be 27.9 °C.

As to GTCACTCGAAAGAGCGAC (((.(((....))).))), the folding enthalpy in data set [1] was -43.5 kcal/mol. For the same sequence, the Tm in data set [2] is 51.5 °C.

On to GTCACTCGAAAGAGGGAC (((.(((....))).))), for which the folding enthalpy in data set [1] is -50.4 kcal/mol. Further, the Tm in data set [2] is 60.9 °C.

For GTCACTGGAAACAGTGGC (.(((((....))))).), the folding enthalpy in data set [1] was -40.8 kcal/mol. Moreover, in data set [2], the Tm came out at 53.7 °C.

As to GTCACTGGAAACGGTGAC (((((.(....).))))), in data set [1], the folding enthalpy is -47.5 kcal/mol. Further, in data set [2], the Tm was found to be 52.7 °C.

GTCAGACCGAAAGGTGAC (((..(((....)))))): the folding enthalpy in data set [1] was -21.4 kcal/mol. In addition, the Tm in data set [2] came out at 44.4 °C.

Take GTCAGAGCGAAAGCTGAC (((..(((....)))))): the folding enthalpy in data set [1] was -26.4 kcal/mol. In addition, the Tm in data set [2] came out at 49.3 °C.

Turning to GTCAGATCGAAAGATGAC (((..(((....)))))), the folding enthalpy in data set [1] is -22.2 kcal/mol. Besides, the Tm in data set [2] stood at 38.1 °C.

Regarding GTCAGCGAAAGCTGGGAC ((((((....)))..))), in data set [1], the folding enthalpy was -9.13 kcal/mol. Also, the Tm in data set [2] came to 40.2 °C.

For GTCAGCGAAAGCTTAGAC ((((((....)))..))), the folding enthalpy in data set [1] was -15.3 kcal/mol. Besides, in data set [2], the Tm stood at 40 °C.
